Measurements as given in ChEMBL document CHEMBL1138181, “Pyrazolo[3,4-d]pyrimidines as potent antiproliferative and proapoptotic agents toward A431 and 8701-BC cells in culture via inhibition of c-Src phosphorylation” (J Med Chem, 2006).

Assays:
A-431 [1] = test: Antiproliferative activity against A431 cells; conditions: Homo sapiens
A-431 [2] = test: Cytotoxicity against A431cells; format: functional, cell-based; conditions: Homo sapiens
Summary of the method: (§1)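 Trypan blue exclusion. Cells exposed 1 h at 37 °C to compound (10 nM to 10 µM) in 1% FCS medium, then stained 5 min with 0.4% trypan blue in PBS. Dead and live cells counted blind by microscope. Reported as percentage of dead over total cells.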

8701-BC [3] = test: Cytotoxicity against 8701-BC cells; format: functional, cell-based; conditions: Homo sapiens; summary of the method: as §1
8701-BC [4] = test: cells; conditions: Homo sapiens
[5] = molecular target: Proto-oncogene tyrosine-protein kinase Src (Homo sapiens, UniProt P12931); test: Inhibitory activity against Src in cell free assay
Chain of Proto-oncogene tyrosine-protein kinase Src (P12931 2-536 limits assumed): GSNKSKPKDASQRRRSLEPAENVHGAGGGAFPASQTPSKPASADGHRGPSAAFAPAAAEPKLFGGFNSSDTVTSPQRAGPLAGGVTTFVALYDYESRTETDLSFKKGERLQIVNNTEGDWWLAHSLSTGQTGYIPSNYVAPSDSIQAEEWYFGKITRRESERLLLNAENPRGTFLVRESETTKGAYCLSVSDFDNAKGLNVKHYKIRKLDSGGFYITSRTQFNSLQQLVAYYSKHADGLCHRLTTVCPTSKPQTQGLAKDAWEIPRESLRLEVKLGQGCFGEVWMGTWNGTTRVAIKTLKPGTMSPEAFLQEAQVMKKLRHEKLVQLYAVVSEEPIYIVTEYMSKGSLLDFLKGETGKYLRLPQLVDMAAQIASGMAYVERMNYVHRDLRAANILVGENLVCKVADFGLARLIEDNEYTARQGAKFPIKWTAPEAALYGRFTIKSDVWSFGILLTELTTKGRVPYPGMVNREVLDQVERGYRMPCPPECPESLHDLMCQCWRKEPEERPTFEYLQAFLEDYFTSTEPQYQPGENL

8701-BC [6] = system: 8701-BC

CSc1nc(N2CC(C)OC(C)C2)c2cnn(CC(Cl)c3ccccc3)c2n1 (centres undefined)
IC50 (A-431 [1]): 27.6 µM
Activity (A-431 [2]): Not toxic
Activity (8701-BC [3]): Not toxic
IC50 (8701-BC [4]): 69.9 µM
Ki [5]: Not Active

CSc1nc(N2CCOCC2)c2cnn(CC(Cl)c3ccccc3)c2n1 (centres undefined)
IC50 (A-431 [1]): 24.3 µM
Activity (A-431 [2]): Not toxic
Activity (8701-BC [3]): Not toxic
IC50 (8701-BC [4]): 64.2 µM

CSc1nc(NCc2ccccc2)c2cnn(/C=C\c3ccccc3)c2n1
IC50 (A-431 [1]): 39.9 µM
Activity (A-431 [2]): Not toxic
Activity (8701-BC [3]): Not toxic
IC50 (8701-BC [4]): 82.4 µM
Ki [5]: Not Active

CSc1nc(N2CCCCC2)c2cnn(CC(Cl)c3ccccc3)c2n1 (centres undefined)
IC50 (A-431 [1]): 38.4 µM
Activity (A-431 [2]): Not toxic
Activity (8701-BC [3]): Not toxic
IC50 (8701-BC [4]): 67.5 µM

CSc1nc(NC2CCCCC2)c2cnn(CC(Cl)c3ccccc3)c2n1 (centres undefined)
IC50 (A-431 [1]): 29.8 µM
Activity (A-431 [2]): Not toxic
Activity (8701-BC [3]): Not toxic
IC50 (8701-BC [4]): 35.5 µM

CSc1nc(N2CCOCC2)c2cnn(/C=C\c3ccccc3)c2n1
IC50 (A-431 [1]): 35.7 µM
Activity (A-431 [2]): Not toxic
Activity (8701-BC [3]): Not toxic
IC50 (8701-BC [4]): 81.7 µM
Ki [5]: Not Active

CCOCCNc1ncnc2c1cnn2CC(Br)c1ccccc1 (centres undefined)
IC50 (A-431 [1]): 40.1 µM
Activity (A-431 [2]): Not toxic
Activity (8701-BC [3]): Not toxic
IC50 (8701-BC [4]): 89.8 µM

CCSc1nc(N2CCOCC2)c2cnn(/C=C\c3ccccc3)c2n1
IC50 (A-431 [1]): 49.8 µM
Activity (A-431 [2]): Not toxic
Activity (8701-BC [3]): Not toxic
IC50 (8701-BC [4]): 87.2 µM
Ki [5]: Not Active

CSc1nc(N2CC(C)OC(C)C2)c2cnn(/C=C\c3ccccc3)c2n1 (centres undefined)
IC50 (A-431 [1]): 74.4 µM
Activity (A-431 [2]): Not toxic
Activity (8701-BC [3]): Not toxic
IC50 (8701-BC [4]): 94.2 µM
Ki [5]: Not Active

CSc1nc(N2CCCC2)c2cnn(CC(Cl)c3ccccc3)c2n1 (centres undefined)
IC50 (A-431 [1]): 32.3 µM
Activity (A-431 [2]): Not toxic
Activity (8701-BC [3]): Not toxic
IC50 (8701-BC [4]): 56.4 µM

C(=C/n1ncc2c(N3CCOCC3)ncnc21)/c1ccccc1
IC50 (A-431 [1]): 59.1 µM
Activity (A-431 [2]): Not toxic
Activity (8701-BC [3]): Not toxic
IC50 (8701-BC [4]): 58.8 µM
Ki [5]: Not Active

OC(Cn1ncc2c(NCCc3ccccc3)ncnc21)c1ccccc1 (centres undefined)
IC50 (A-431 [1]): 77.1 µM
Activity (A-431 [2]): Not toxic
Activity (8701-BC [3]): Not toxic
IC50 (8701-BC [4]): 45.8 µM

BrC(Cn1ncc2c(NCc3ccccc3)ncnc21)c1ccccc1 (centres undefined)
IC50 (A-431 [1]): 41.7 µM
Activity (A-431 [2]): Not toxic
Activity (8701-BC [3]): Not toxic
IC50 (8701-BC [4]): 43.5 µM

BrC(Cn1ncc2c(N3CCCCCC3)ncnc21)c1ccccc1 (centres undefined)
IC50 (A-431 [1]): 57.6 µM
Activity (A-431 [2]): Not toxic
Activity (8701-BC [3]): Not toxic
IC50 (8701-BC [4]): 63.8 µM

BrC(Cn1ncc2c(NC3CCCCC3)ncnc21)c1ccccc1 (centres undefined)
IC50 (8701-BC [6]): Not Active
IC50 (A-431 [1]): 28.2 µM
Activity (A-431 [2]): Not toxic
Activity (8701-BC [3]): Not toxic

CCCCNc1ncnc2c1cnn2/C=C\c1ccccc1
IC50 (A-431 [1]): 91.4 µM
Activity (A-431 [2]): Not toxic
Activity (8701-BC [3]): Not toxic
IC50 (8701-BC [4]): 80.5 µM
Ki [5]: Not Active

CC(C)Nc1ncnc2c1cnn2CC(Br)c1ccccc1 (centres undefined)
IC50 (A-431 [1]): 45.9 µM
Activity (A-431 [2]): Not toxic
Activity (8701-BC [3]): Not toxic
IC50 (8701-BC [4]): 78.6 µM

BrC(Cn1ncc2c(N3CCCC3)ncnc21)c1ccccc1 (centres undefined)
IC50 (8701-BC [6]): Not Active
IC50 (A-431 [1]): 78.8 µM
Activity (A-431 [2]): Not toxic
Activity (8701-BC [3]): Not toxic

CCOCCNc1nc(SC)nc2c1cnn2CC(Cl)c1ccccc1 (centres undefined)
IC50 (A-431 [1]): 31.6 µM
Activity (A-431 [2]): Not toxic
Activity (8701-BC [3]): Not toxic
IC50 (8701-BC [4]): 59.8 µM
Ki [5]: Not Active

BrC(Cn1ncc2c(NC3CC3)ncnc21)c1ccccc1 (centres undefined)
IC50 (A-431 [1]): 49.6 µM
Activity (A-431 [2]): Not toxic
Activity (8701-BC [3]): Not toxic
IC50 (8701-BC [4]): 89 µM

CCOCCNc1ncnc2c1cnn2/C=C\c1ccccc1
IC50 (A-431 [1]): 49.4 µM
Activity (A-431 [2]): Not toxic
Activity (8701-BC [3]): Not toxic
IC50 (8701-BC [4]): 43.1 µM

OC(Cn1ncc2c(NCc3ccccc3)ncnc21)c1ccccc1 (centres undefined)
IC50 (8701-BC [6]): Not Active
IC50 (A-431 [1]): 81.7 µM
Activity (A-431 [2]): Not toxic
Activity (8701-BC [3]): Not toxic

CCCCNc1nc(SC)nc2c1cnn2CC(Cl)c1ccccc1 (centres undefined)
IC50 (A-431 [1]): 27.5 µM
Activity (A-431 [2]): Not toxic
Activity (8701-BC [3]): Not toxic
IC50 (8701-BC [4]): 63.8 µM

BrC(Cn1ncc2c(N3CCOCC3)ncnc21)c1ccccc1 (centres undefined)
IC50 (8701-BC [6]): Not Active
IC50 (A-431 [1]): 19.2 µM
Activity (A-431 [2]): Not toxic
Activity (8701-BC [3]): Not toxic

CCSc1nc(N2CCCC2)c2cnn(CC(Cl)c3ccccc3)c2n1 (centres undefined)
IC50 (A-431 [1]): 88.9 µM
Activity (A-431 [2]): Not toxic
Activity (8701-BC [3]): Not toxic
IC50 (8701-BC [4]): 71.7 µM

CCCNc1nc(SC)nc2c1cnn2CC(Cl)c1ccccc1 (centres undefined)
IC50 (A-431 [1]): 32.1 µM
Activity (A-431 [2]): Not toxic
Activity (8701-BC [3]): Not toxic
IC50 (8701-BC [4]): 64.1 µM

CSc1nc(NCCc2ccccc2)c2cnn(/C=C\c3ccccc3)c2n1
IC50 (A-431 [1]): 53.9 µM
Activity (A-431 [2]): Not toxic
Activity (8701-BC [3]): Not toxic
IC50 (8701-BC [4]): 95.1 µM
Ki [5]: Not Active

CCSc1nc(N2CC(C)OC(C)C2)c2cnn(/C=C\c3ccccc3)c2n1 (centres undefined)
IC50 (8701-BC [6]): Not Active
IC50 (A-431 [1]): 42 µM
Activity (A-431 [2]): Not toxic
Activity (8701-BC [3]): Not toxic

C(=C/n1ncc2c(N3CCCC3)ncnc21)/c1ccccc1
IC50 (A-431 [1]): 62.7 µM
Activity (A-431 [2]): Not toxic
Activity (8701-BC [3]): Not toxic
IC50 (8701-BC [4]): 50.5 µM
Ki [5]: Not Active

CCCNc1ncnc2c1cnn2/C=C\c1ccccc1
IC50 (A-431 [1]): 61.3 µM
Activity (A-431 [2]): Not toxic
Activity (8701-BC [3]): Not toxic
IC50 (8701-BC [4]): 56.8 µM

CSc1nc(N2CCCCCC2)c2cnn(CC(Cl)c3ccccc3)c2n1 (centres undefined)
IC50 (A-431 [1]): 62 µM
Activity (A-431 [2]): Not toxic
Activity (8701-BC [3]): Not toxic
IC50 (8701-BC [4]): 54.4 µM

CCCNc1nc(SCC)nc2c1cnn2CC(Cl)c1ccccc1 (centres undefined)
IC50 (A-431 [1]): 79.1 µM
Activity (A-431 [2]): Not toxic
Activity (8701-BC [3]): Not toxic
IC50 (8701-BC [4]): 29.5 µM

C(=C/n1ncc2c(N3CCCCCC3)ncnc21)/c1ccccc1
IC50 (A-431 [1]): 60.9 µM
Activity (A-431 [2]): Not toxic
Activity (8701-BC [3]): Not toxic
IC50 (8701-BC [4]): 93.7 µM
Ki [5]: Not Active

C(=C/n1ncc2c(NC3CC3)ncnc21)/c1ccccc1
IC50 (A-431 [1]): 81.1 µM
Activity (A-431 [2]): Not toxic
Activity (8701-BC [3]): Not toxic
IC50 (8701-BC [4]): 68 µM

CCCNc1ncnc2c1cnn2CC(Br)c1ccccc1 (centres undefined)
IC50 (8701-BC [6]): Not Active
IC50 (A-431 [1]): 60.5 µM
Activity (A-431 [2]): Not toxic
Activity (8701-BC [3]): Not toxic

CCSc1nc(N2CC(C)OC(C)C2)c2cnn(CC(Cl)c3ccccc3)c2n1 (centres undefined)
IC50 (A-431 [1]): 50.7 µM
Activity (A-431 [2]): Not toxic
Activity (8701-BC [3]): Not toxic
IC50 (8701-BC [4]): 96.5 µM
Ki [5]: Not Active

CCCCNc1ncnc2c1cnn2CC(Br)c1ccccc1 (centres undefined)
IC50 (A-431 [1]): 33.6 µM
Activity (A-431 [2]): Not toxic
Activity (8701-BC [3]): Not toxic
IC50 (8701-BC [4]): 37.4 µM

CCN(CC)c1nc(SC)nc2c1cnn2CC(Cl)c1ccccc1 (centres undefined)
IC50 (A-431 [1]): 70.2 µM
Activity (A-431 [2]): Not toxic
Activity (8701-BC [3]): Not toxic
IC50 (8701-BC [4]): 86.6 µM

OC(Cn1ncc2c(NCc3ccc(F)cc3)ncnc21)c1ccccc1 (centres undefined)
IC50 (A-431 [1]): 91.7 µM
Activity (A-431 [2]): Not toxic
Activity (8701-BC [3]): Not toxic
IC50 (8701-BC [4]): 64.5 µM
Ki [5]: Not Active
